Assay results reported in ChEMBL document CHEMBL1772983, “Bioactive sesqui- and diterpenoids from the Argentine liverwort Porella chilensis” (2011).
Active and inactive are the calls of the source. The rule behind the calls is not given here.

Experiments:
Pseudomonas aeruginosa [1] = experiment: Antibacterial activity against Pseudomonas aeruginosa ATCC 27853 assessed as increase in bacterial growth at 5 to 50 ug/ml by microplate assay; type: functional, organism-based
Method in brief: (§1)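 Overnight P. aeruginosa ATCC 27853 culture diluted to 10% (v/v) in LB medium. 190 µL of culture plus 10 µL of 1 or 0.1 mg/mL stock in DMSO–water (1:1), giving 50 or 5 µg/mL. 8 replicates; vehicle-only negative control. Incubated 37 °C, 24 h; growth read as OD600. Mean ± SD, Student's t-test, p ≤ 0.05.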

Pseudomonas aeruginosa [2] = experiment: Inhibition of quorum sensing activity in Pseudomonas aeruginosa ATCC 27853 assessed as N-acylhomoserin lactones production at 5 to 50 ug/ml after 24 hrs by measuring beta-galactosidase activity by spectrophotometry
Pseudomonas aeruginosa [3] = experiment: Antibacterial activity against Pseudomonas aeruginosa ATCC 27853 assessed as growth inhibition at 5 to 50 ug/ml after 24 hrs by microplate assay; type: functional, organism-based; method in brief: as §1
Pseudomonas aeruginosa [4] = experiment: Inhibition of Pseudomonas aeruginosa ATCC 27853 biofilm formation at 5 to 50 ug/ml after 24 hrs using crystal violet staining by spectrophotometry analysis; type: functional, organism-based
Method in brief: (§2)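 ATCC 27853 culture diluted to 10% (v/v) in LB and dosed from DMSO–water (1:1) stocks of 1 or 0.1 mg/mL (10 µL into 190 µL), 8 replicates, vehicle control. After 24 h at 37 °C, liquid discarded and wells washed three times with PBS. Stained with 0.1% crystal violet for 20 min, rinsed with water, dye eluted with absolute EtOH, A540 read. Mean ± SD, Student's t-test.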

Pseudomonas aeruginosa [5] = experiment: Induction of Pseudomonas aeruginosa ATCC 27853 biofilm formation at 0.6 uM after 24 hrs using crystal violet staining by spectrophotometry analysis; type: functional, organism-based
Pseudomonas aeruginosa [6] = experiment: Antibacterial activity against Pseudomonas aeruginosa ATCC 27853 assessed as growth inhibition at 5 ug/ml by microplate assay; type: functional; method in brief: as §1
Pseudomonas aeruginosa [7] = experiment: Inhibition of quorum sensing activity in Pseudomonas aeruginosa ATCC 27853 assessed as N-acylhomoserin lactones production at 5 ug/ml after 24 hrs by measuring beta-galactosidase activity by spectrophotometry
Pseudomonas aeruginosa [8] = experiment: Inhibition of quorum sensing activity in Pseudomonas aeruginosa ATCC 27853 assessed as N-acylhomoserin lactones production at 5 ug/ml after 24 hrs by measuring beta-galactosidase activity by spectrophotometry relative to control; set-up: scale not given: the % may be the effect or the level left
Pseudomonas aeruginosa [9] = experiment: Antibacterial activity against Pseudomonas aeruginosa ATCC 27853 assessed as growth inhibition by microplate assay; type: functional, organism-based; method in brief: as §1
Pseudomonas aeruginosa [10] = experiment: Induction of Pseudomonas aeruginosa ATCC 27853 biofilm formation at 50 ug/ml after 24 hrs using crystal violet staining by spectrophotometry analysis relative to control; type: functional; method in brief: as §2
Pseudomonas aeruginosa [11] = experiment: Antibacterial activity against Pseudomonas aeruginosa ATCC 27853 assessed as increase in bacterial growth at 50 ug/ml by microplate assay relative to control; type: functional; method in brief: as §1
Pseudomonas aeruginosa [12] = experiment: Induction of quorum sensing in Pseudomonas aeruginosa ATCC 27853 assessed as N-acylhomoserin lactones production at 50 ug/ml after 24 hrs by measuring beta-galactosidase activity by spectrophotometry
Pseudomonas aeruginosa [13] = experiment: Inhibition of Pseudomonas aeruginosa ATCC 27853 biofilm formation at 5 ug/ml after 24 hrs using crystal violet staining by spectrophotometry analysis relative to control; type: functional; method in brief: as §2
Pseudomonas aeruginosa [14] = experiment: Inhibition of Pseudomonas aeruginosa ATCC 27853 biofilm formation at 50 ug/ml after 24 hrs using crystal violet staining by spectrophotometry analysis relative to control; details: ATCC 27853, 24 h
Pseudomonas aeruginosa [15] = experiment: Inhibition of Pseudomonas aeruginosa ATCC 27853 biofilm formation at 16.4 uM after 24 hrs using crystal violet staining by spectrophotometry analysis relative to control; type: functional; details: ATCC 27853, 24 h; method in brief: as §2
Pseudomonas aeruginosa [16] = experiment: Antibacterial activity against Pseudomonas aeruginosa ATCC 27853 assessed as growth inhibition at 5 ug/ml after 24 hrs by microplate assay relative to control; type: functional; details: ATCC 27853, 24 h, read-out: GI; method in brief: as §1
Pseudomonas aeruginosa [17] = experiment: Inhibition of quorum sensing activity in Pseudomonas aeruginosa ATCC 27853 assessed as N-acylhomoserin lactones production at 16.4 uM after 24 hrs by measuring beta-galactosidase activity by spectrophotometry; set-up: scale not given: the % may be the effect or the level left
Pseudomonas aeruginosa [18] = experiment: Inhibition of Pseudomonas aeruginosa ATCC 27853 biofilm formation at 5 ug/ml after 24 hrs using crystal violet staining by spectrophotometry analysis; type: functional; details: ATCC 27853, 24 h; method in brief: as §2
Pseudomonas aeruginosa [19] = experiment: Antibacterial activity against Pseudomonas aeruginosa ATCC 27853 assessed as growth inhibition at 50 ug/ml by microplate assay relative to control; type: functional; details: read-out: GI; method in brief: as §1

| SMILES | Activity (Pseudomonas aeruginosa [1]) | inhibition (Pseudomonas aeruginosa [2]) | growth inhibition (GI) (Pseudomonas aeruginosa [3]) | inhibition (Pseudomonas aeruginosa [4]) | biofilm induction (Pseudomonas aeruginosa [5]) | also measured |
| --- | --- | --- | --- | --- | --- | --- |
| C[C@@H]1CC[C@@]2(C)C(=O)c3ccoc3C[C@@]12C | Active | Active | Active | Active | inactive | – |
| CC[C@H]1OC(=O)[C@H](C)[C@@H](O[C@H]2C[C@@](C)(OC)[C@@H](O)[C@H](C)O2)[C@H](C)[C@@H](O[C@@H]2O[C@H](C)C[C@H](N(C)C)[C@H]2O)[C@](C)(O)C[C@@H](C)CN(C)[C@H](C)[C@@H](O)[C@]1(C)O | – | – | – | – | – | growth inhibition (GI) (Pseudomonas aeruginosa [6]): inactive; inhibition (Pseudomonas aeruginosa [7]): 76%; Activity (Pseudomonas aeruginosa [8]): 76% |
| CC1=CC(=O)[C@@H]2[C@@H](C)CC[C@H]3[C@@H](C(C)C)CC[C@]3(C)C[C@@]12O | – | – | – | – | inactive | growth inhibition (GI) (Pseudomonas aeruginosa [9]): Dose-dependent effect; Activity (Pseudomonas aeruginosa [10]): 95%; Activity (Pseudomonas aeruginosa [11]): 15%; Activity (Pseudomonas aeruginosa [12]): Active |
| CC(=O)OC[C@@]12Cc3occc3C(=O)[C@]1(C)CC[C@H]2C [NORPINGUISONE ACETATE] | Active | – | – | – | inactive | inhibition at 5 µg/mL (Pseudomonas aeruginosa [13]; ATCC 27853, 24 h): 20%; inhibition at 50 µg/mL (Pseudomonas aeruginosa [14]): 27% |
| CC1(C)[C@@H]2[C@@H]3[C@H](CC[C@@]3(C)O)[C@@](C)(O)CC[C@@H]21 | – | 80% | – | Active | inactive | inhibition at 16.4 µM (Pseudomonas aeruginosa [15]): 37%; inhibition of growth at 5 µg/mL (Pseudomonas aeruginosa [16]): 24% |
| CC(C)[C@H]1CC[C@]2(C)CC3=C(C(=O)C[C@@]3(C)O)[C@@H](C)CC[C@@H]12 | – | – | – | – | inactive | Activity (Pseudomonas aeruginosa [10]): 93%; Activity (Pseudomonas aeruginosa [12]): Active |
| C=C1CC[C@H]2[C@@H]([C@@H]3[C@@H]1CC[C@@]3(C)O)C2(C)C | – | 33% | – | Active | inactive | inhibition at 16.4 µM (Pseudomonas aeruginosa [15]): 41%; growth inhibition (GI) (Pseudomonas aeruginosa [6]): Active; inhibition (Pseudomonas aeruginosa [13]): Active; Activity (Pseudomonas aeruginosa [17]): 33% |
| O=C(O)c1cn(C2CC2)c2cc(N3CCNCC3)c(F)cc2c1=O [CIPROFLOXACIN] | – | – | – | – | – | inhibition at 5 µg/mL (Pseudomonas aeruginosa [18]): 51%; inhibition of growth at 5 µg/mL (Pseudomonas aeruginosa [6]; read-out: GI): 73% |
| CC(C)[C@H]1CC[C@]2(C)C[C@]3(O)C(=CC(=O)[C@H]3C)[C@@H](C)CC[C@@H]12 [ANADENSIN] | – | Active | Active | Active | inactive | growth inhibition (GI) (Pseudomonas aeruginosa [9]): Dose-dependent effect; inhibition at 16.4 µM (Pseudomonas aeruginosa [15]): 47%; inhibition of growth at 50 µg/mL (Pseudomonas aeruginosa [19]): 16% |
| CC1=C2C[C@@]3(C)CC[C@H](C(C)C)[C@@H]3CC[C@H](C)[C@]2(O)CC1=O [FUSICOAURITONE] | – | – | – | – | inactive | growth inhibition (GI) (Pseudomonas aeruginosa [9]): Dose-dependent effect; inhibition of growth at 50 µg/mL (Pseudomonas aeruginosa [19]): 25%; Activity (Pseudomonas aeruginosa [10]): 105%; Activity (Pseudomonas aeruginosa [12]): Active |
| C=CC1(O)CC[C@@]2(C)[C@H](C)CC[C@@]2(C)[C@@H]1C (stereo not given in full) | Active | Active | Active | Active | inactive | – |
| COC(=O)[C@@]12Cc3occc3C(=O)[C@]1(C)CC[C@H]2C | Active | inactive | inactive | – | inactive | – |
